# Laboratory results from ChEMBL document CHEMBL1135652, “Novel soluble cationic trans-diaminedichloroplatinum(II) complexes that are active against cisplatin resistant ovarian cancer cell lines” (J Med Chem, 2002).
# Values joined by “and” are separate entries in the source; they are usually repeats but may differ in a detail not shown here. Equal values may be shown once.
# Tests used:
# 41M [1] = test: cytotoxicity against 41M cells incubated for 24 hr in MTT assay.; format: functional, cell-based, Homo sapiens
# Summary of the method: (§1)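 Cisplatin-sensitive/resistant ovarian cancer line pairs; platinum complexes dissolved in 10 mM NaClO4 in water (1 mg/mL stock, fresh), added to cultures at final 0–200 μM for 24 h. Survival by MTT, absorbance at 520 nm; IC50 (concentration giving 50% cell killing) taken from % survival vs concentration curves. Quadruplicate experiments.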
# 41M [2] = test: cytotoxicity against 41McisR cells incubated for 24 hr in MTT assay; format: functional, cell-based, Homo sapiens; summary of the method: as §1
# A2780cisR [3] = test: cytotoxicity against A2780cisR cells incubated for 24 hr in MTT assay; format: functional, cell-based, Homo sapiens; summary of the method: as §1
# A2780 = test: cytotoxicity against A2780 cells incubated for 24 hr in MTT assay.; format: functional, cell-based, Homo sapiens; summary of the method: as §1
# CH1 [4] = test: cytotoxicity against CH1cisR cells incubated for 24 hr in MTT assay; format: functional, cell-based, Homo sapiens; summary of the method: as §1
# CH1 [5] = test: cytotoxicity against CH1 cells incubated for 24 hr in MTT assay.; format: functional, cell-based, Homo sapiens; summary of the method: as §1
# [6] = Resistant factor was measured as IC50 41M/ IC50 41McisR; format: functional
# A2780cisR [7] = test: Resistant factor was measured as […]; format: functional, cell-based
# [8] = Resistant factor was measured as IC50 CH1/ IC50 CH1cisR; format: functional
Substance,IC50 (41M [1]),IC50 (41M [2]),IC50 (A2780cisR [3]),IC50 (A2780),IC50 (CH1 [4]),IC50 (CH1 [5]),RF [6],RF (A2780cisR [7]),RF [8]
trans-ptcl2(NH3)(pz) [listing 1 of 2 here],52 µM and 46 µM,155 µM and 112 µM,44 µM and 25 µM,5 µM and 10 µM,34 µM and 56 µM,12 µM and 28 µM,–,–,–
CISPLATIN [listing 1 of 2 here],–,–,–,–,–,–,4.1,17.3,3.8
CISPLATIN [listing 2 of 2 here],26 µM,107 µM,38 µM,2.2 µM,23 µM,6 µM,–,–,–
trans-ptcl2(NH3)(pz) [listing 2 of 2 here],–,–,–,–,–,–,3 and 2.4,–,2.8 and 2
trans-ptcl2(pip)(pz) [listing 1 of 2 here],37 µM,118 µM,64 µM,18 µM,85 µM,22 µM,–,–,–
trans-ptcl2(n-butyl amine)(pz) [listing 1 of 2 here],–,–,–,–,–,–,1.5,1.8,1.1
TRANSPLATIN,> 200 µM,> 200 µM,> 200 µM,> 200 µM,> 200 µM,> 200 µM,–,–,–
trans-ptcl2(picoline)(pz) [listing 1 of 2 here],–,–,–,–,–,–,3.3,2.4,2.6
trans-ptcl2(pip)(pz) [listing 2 of 2 here],–,–,–,–,–,–,3.2,3.6,3.9
trans-ptcl2(IPA)(pz) [listing 1 of 2 here],38 µM,122 µM,30 µM,14 µM,50 µM,10 µM,–,–,–
trans-ptcl2(n-butyl amine)(pz) [listing 2 of 2 here],32 µM,48 µM,28 µM,16 µM,19 µM,17 µM,–,–,–
trans-ptcl2(picoline)(pz) [listing 2 of 2 here],45 µM,147 µM,24 µM,10 µM,42 µM,16 µM,–,–,–
trans-ptcl2(IPA)(pz) [listing 2 of 2 here],–,–,–,–,–,–,3.2,2.1,5
